Test results: ChEMBL document CHEMBL3407477, “Synthesis and biological evaluation of compact, conformationally constrained bifunctional opioid agonist - neurokinin-1 antagonist peptidomimetics” (Eur J Med Chem, 2015)
The source made the active and inactive calls.

Experiments:
Mu-type opioid receptor [1] = target: Mu-type opioid receptor (Rattus norvegicus, UniProt P33535); assay: Displacement of [3H]DAMGO from rat brain MOR after 2 hrs
Summary of the method: (§1)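 Rat brain membranes were incubated 2 h at 0 °C with 0.72 nM [3H]DAMGO (MOR) or 0.78 nM [3H]DSLET (DOR). IC50 came from log-dose displacement curves.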

[2] = target: Delta-type opioid receptor (Rattus norvegicus, UniProt P33533); assay: Displacement of [3H]DSLET from rat brain DOR after 2 hrs; summary of the method: as §1
Rattus norvegicus [3] = species on record: Rattus norvegicus; assay: Selectivity ratio of Ki for rat brain DOR to Ki for rat brain MOR
Substance-P receptor = Substance-P receptor (Homo sapiens, UniProt P25103); assay: Displacement of [3H]SP from human NK1 receptor expressed in CHO cells after 20 mins by liquid scintillation counting analysis; format: cell-based
Summary of the method: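 Membranes from hNK1/CHO cells (20 µg) were incubated with 0.4 nM [3H]SP and six test concentrations in duplicate. Buffer was 50 mM Tris pH 7.4 with 5 mM MgCl2, bacitracin, bestatin, captopril and PMSF, for 20 min at 25 °C. Nonspecific binding was defined with 10 µM SP. Samples were filtered on PEI-soaked GF/B, counted by scintillation, three independent experiments. Ki by Cheng-Prusoff from nonlinear-regression IC50.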

Mu-type opioid receptor [4] = target: Mu-type opioid receptor (Cavia porcellus, UniProt P97266); assay: Activation of MOR in guinea pig ileum; format: tissue-based
Summary of the method: (§2)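 Isolated guinea pig ileum (MOR) and mouse vas deferens (DOR) bioassays. A [Leu5]enkephalin standard dose-response curve was run on each tissue preparation, and test IC50 values were normalized to it. Values are means of 3-4 experiments.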

[5] = target: Delta-type opioid receptor (Mus musculus, UniProt P32300); assay: Activation of DOR in mouse vas deferens; summary of the method: as §2
Rattus norvegicus [6] = species on record: Rattus norvegicus; assay: Antinociceptive activity in Wistar rat at 0.1 to 1 nmol, it after 30 mins by tail flick test; format: functional, organism-based
Summary of the method: (§3)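 Naive male Wistar rats (250-300 g) with i.t. catheters received a single i.t. injection in water for injection (5 µl plus 10 µl flush), 7 days after catheter implantation. Tail-flick latency to a light-bulb heat stimulus at two-thirds of tail length was read 30 min post-dose (timepoints up to 180 min), with a 9 s cut-off. Data are %MPE = (TL-BL)/(cut-off-BL)×100, 7-12 rats/group, ANOVA with Bonferroni.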

Rattus norvegicus [7] = species on record: Rattus norvegicus; assay: Antiallodynic effect in Wistar rat chronic constriction injury model at 0.1 to 1 nmol, it measured 7 days post CCI challenge by Von Frey test; format: functional, organism-based
Summary of the method: (§4)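 Male Wistar rats (300-350 g) with i.t. catheters (L4-L6) had CCI made by four loose silk ligatures on the right sciatic nerve. On day 7 they received a single i.t. dose in water for injection. Mechanical allodynia was measured 30 min later with an automatic von Frey device (0.5-26 g) on the midplantar hind paw. Data are %MPE, 6-12 rats/group, ANOVA with Bonferroni.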

Rattus norvegicus [8] = species on record: Rattus norvegicus; assay: Antiallodynic effect in Wistar rat chronic constriction injury model at 1 nmol, it measured 7 days post CCI challenge by Von Frey test; format: functional; summary of the method: as §4
Rattus norvegicus [9] = species on record: Rattus norvegicus; assay: Antinociceptive activity in Wistar rat at 1 nmol, it after 30 mins by tail flick test; format: functional; summary of the method: as §3
Rattus norvegicus [10] = species on record: Rattus norvegicus; assay: Toxicity in Wistar rat chronic constriction injury model at 1 nmol, it measured 7 days post CCI challenge; format: organism-based; conditions: in vivo, icv_or_intrathecal, 168 h
Rattus norvegicus [11] = species on record: Rattus norvegicus; assay: Toxicity in Wistar rat chronic constriction injury model at 9.5 nmol, it measured 7 days post CCI challenge; format: organism-based; conditions: in vivo, icv_or_intrathecal, 168 h
Rattus norvegicus [12] = species on record: Rattus norvegicus; assay: Reduction of hyperalgesia in Wistar rat chronic constriction injury model at 1 nmol, it measured 7 days post CCI challenge by cold plate test; format: functional, organism-based
Summary of the method: (§5)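 In catheterized male Wistar rats with sciatic CCI, a single i.t. dose in water for injection was given on day 7. Thermal hyperalgesia was measured 30 min later as latency to hind-paw shake on a 5 °C cold plate. Data are %MPE, 6-12 rats/group, ANOVA with Bonferroni.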

Rattus norvegicus [13] = assay: Antinociceptive activity in it dosed Wistar rat after 30 mins by tail flick test; format: functional; summary of the method: as §3
Rattus norvegicus [14] = assay: Antiallodynic effect in it dosed Wistar rat measured 7 days post CCI challenge by Von Frey test; format: functional; summary of the method: as §4
Rattus norvegicus [15] = assay: Reduction of hyperalgesia in it dosed Wistar rat measured 7 days post CCI challenge by cold plate test; format: functional; summary of the method: as §5
Rattus norvegicus [16] = assay: Antiallodynic effect in Wistar rat chronic constriction injury model assessed as tolerance to neuropathic pain at 1 nmol, it qd for 6 days administered from 7 days post CCI challenge to day 13 by Von Frey test; format: functional, organism-based
Summary of the method: (§6)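 CCI Wistar rats received once-daily i.t. injections (morphine 3.5 nmol, hybrids 1 nmol, in water for injection) from day 7 to day 13 after CCI. Von Frey and 5 °C cold plate tests were run 30 min after each dose. Data are %MPE and AUC, 12-16 rats/group, ANOVA with Bonferroni.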

Rattus norvegicus [17] = assay: Antiallodynic effect in Wistar rat chronic constriction injury model assessed as tolerance to neuropathic pain at 1 nmol, it qd for 6 days administered from 7 days post CCI challenge to day 13 by cold plate test; format: functional, organism-based; summary of the method: as §6
[18] = target: Mu-type opioid receptor (Cavia porcellus) (UniProt P97266); assay: Partial agonist activity at MOR in guinea pig ileum; format: tissue-based; summary of the method: as §2
[19] = target: Mu-type opioid receptor (Cavia porcellus) (UniProt P97266); assay: Antagonist activity at MOR in guinea pig ileum; format: tissue-based
Rattus norvegicus [20] = species on record: Rattus norvegicus; assay: Antinociceptive activity in Wistar rat at 0.001 to 0.1 nmol, it after 30 mins by tail flick test; format: functional, organism-based; summary of the method: as §3
Rattus norvegicus [21] = species on record: Rattus norvegicus; assay: Antiallodynic effect in Wistar rat chronic constriction injury model at 0.001 to 1 nmol, it measured 7 days post CCI challenge by Von Frey test; format: functional, organism-based; summary of the method: as §4

Delta-type opioid receptor (Mus musculus, UniProt P32300), sequence (P32300 whole entry): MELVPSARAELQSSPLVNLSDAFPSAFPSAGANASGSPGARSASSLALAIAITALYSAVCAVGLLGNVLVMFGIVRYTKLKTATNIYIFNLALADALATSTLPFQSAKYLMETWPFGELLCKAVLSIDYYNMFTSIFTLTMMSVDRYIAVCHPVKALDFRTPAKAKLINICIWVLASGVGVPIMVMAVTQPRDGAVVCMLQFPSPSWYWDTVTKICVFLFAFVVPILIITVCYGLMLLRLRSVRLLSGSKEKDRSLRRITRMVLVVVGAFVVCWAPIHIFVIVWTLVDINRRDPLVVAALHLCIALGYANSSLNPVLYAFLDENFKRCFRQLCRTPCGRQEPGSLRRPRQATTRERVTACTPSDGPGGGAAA
Substance-P receptor, sequence (P25103 whole entry): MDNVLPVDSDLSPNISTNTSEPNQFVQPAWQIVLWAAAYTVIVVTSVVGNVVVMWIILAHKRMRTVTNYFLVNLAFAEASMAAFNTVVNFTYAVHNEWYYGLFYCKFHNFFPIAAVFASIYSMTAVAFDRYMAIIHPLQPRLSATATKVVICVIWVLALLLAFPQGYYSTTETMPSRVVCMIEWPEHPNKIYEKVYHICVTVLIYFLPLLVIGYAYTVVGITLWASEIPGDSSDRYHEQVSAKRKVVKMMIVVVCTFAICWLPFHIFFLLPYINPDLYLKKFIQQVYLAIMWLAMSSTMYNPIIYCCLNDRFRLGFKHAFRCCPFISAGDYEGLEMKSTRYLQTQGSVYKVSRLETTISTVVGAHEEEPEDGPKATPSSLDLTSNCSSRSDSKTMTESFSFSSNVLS
Delta-type opioid receptor (Rattus norvegicus, UniProt P33533), sequence (P33533 whole entry): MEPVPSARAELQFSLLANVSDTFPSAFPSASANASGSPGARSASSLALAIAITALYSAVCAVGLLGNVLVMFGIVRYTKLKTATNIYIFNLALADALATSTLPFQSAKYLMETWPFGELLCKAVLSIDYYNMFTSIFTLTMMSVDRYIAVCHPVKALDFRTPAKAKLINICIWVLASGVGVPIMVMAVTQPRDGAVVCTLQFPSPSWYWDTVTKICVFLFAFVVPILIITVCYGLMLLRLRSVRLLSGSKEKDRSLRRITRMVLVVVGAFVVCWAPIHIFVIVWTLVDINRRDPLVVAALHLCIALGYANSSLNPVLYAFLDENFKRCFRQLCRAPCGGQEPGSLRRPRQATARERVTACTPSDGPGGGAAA
Mu-type opioid receptor (Cavia porcellus), sequence (P97266 whole entry): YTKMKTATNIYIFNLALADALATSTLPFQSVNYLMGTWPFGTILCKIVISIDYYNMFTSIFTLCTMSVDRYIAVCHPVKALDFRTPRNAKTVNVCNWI
Mu-type opioid receptor (Cavia porcellus, UniProt P97266), sequence (P97266 whole entry): as above
Mu-type opioid receptor (Rattus norvegicus, UniProt P33535), sequence (P33535 whole entry): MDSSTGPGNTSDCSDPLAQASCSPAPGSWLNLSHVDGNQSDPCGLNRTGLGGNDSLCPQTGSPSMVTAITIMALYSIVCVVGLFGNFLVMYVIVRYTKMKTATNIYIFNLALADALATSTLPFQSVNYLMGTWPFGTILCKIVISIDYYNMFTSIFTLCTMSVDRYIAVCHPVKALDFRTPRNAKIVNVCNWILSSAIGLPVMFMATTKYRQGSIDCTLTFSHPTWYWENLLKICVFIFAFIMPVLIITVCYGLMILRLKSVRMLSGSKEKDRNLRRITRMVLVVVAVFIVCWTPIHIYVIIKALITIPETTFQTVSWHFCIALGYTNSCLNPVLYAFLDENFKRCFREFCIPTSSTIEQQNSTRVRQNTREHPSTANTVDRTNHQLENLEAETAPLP

SMILES: Cc1cc(O)cc(C)c1C[C@H](N)C(=O)N[C@H](CCCNC(N)=O)C(=O)N[C@H]1Cc2ccccc2CN(CCC(=O)N(C)Cc2ccccc2)C1=O
- Ki (Mu-type opioid receptor [1]): 0.28 nM
- Ki [2]: 0.48 nM
- Ratio Ki (Rattus norvegicus [3]): 1.7
- Ki (Substance-P receptor): 3000 nM
- IC50 (Mu-type opioid receptor [4]): 0.96 nM
- IC50 [5]: 0.33 nM

SMILES: Cc1cc(O)cc(C)c1C[C@H](N)C(=O)N[C@H](CCCNC(=N)N)C(=O)N[C@H]1Cc2ccccc2CN(CC(=O)N(C)Cc2cc(C(F)(F)F)cc(C(F)(F)F)c2)C1=O
- Ratio Ki (Rattus norvegicus [3]): 25
- Activity (Rattus norvegicus [6]): Active
- Activity (Rattus norvegicus [7]): Active
- MPE (Rattus norvegicus [8]): 60%
- MPE (Rattus norvegicus [9]): 30%
- Activity (Rattus norvegicus [10]): Non-toxic
- Activity (Rattus norvegicus [11]): Toxic
- Activity (Rattus norvegicus [12]): Active
- ED50 (Rattus norvegicus [13]): 1.66 nmol
- ED50 (Rattus norvegicus [14]): 1.05 nmol
- ED50 (Rattus norvegicus [15]): 1.14 nmol
- Activity (Rattus norvegicus [16]): Active
- Activity (Rattus norvegicus [17]): Active

SMILES: Cc1cc(O)cc(C)c1C[C@H](N)C(=O)N[C@H](CCCNC(=N)N)C(=O)N[C@H]1Cc2ccccc2CN(CCC(=O)N(Cc2ccccc2)CC(C)C)C1=O
- Ki (Substance-P receptor): 308 nM

SMILES: Cc1cc(O)cc(C)c1C[C@H](N)C(=O)N[C@H](CCCNC(=N)N)C(=O)N[C@H]1Cc2ccccc2CN(CC(=O)N(Cc2ccccc2)CC(C)C)C1=O
- Ki (Substance-P receptor): 1020 nM
- Activity [18]: Active
- Ke [19]: 5.91 nM
- IC50 [5]: 28.7 nM

SMILES: Cc1cc(O)cc(C)c1C[C@H](N)C(=O)N[C@H](CCCNC(=N)N)C(=O)N[C@H]1Cc2ccccc2CN(CCC(=O)N(Cc2cc(C(F)(F)F)cc(C(F)(F)F)c2)CC(C)C)C1=O
- Ki (Substance-P receptor): 743 nM

SMILES: Cc1cc(O)cc(C)c1C[C@H](N)C(=O)N[C@H](CCCNC(=N)N)C(=O)N[C@H]1Cc2ccccc2CN(CC(N)=O)C1=O
- Ratio Ki (Rattus norvegicus [3]): 4
- Activity (Rattus norvegicus [20]): Active
- Activity (Rattus norvegicus [21]): Active
- Activity (Rattus norvegicus [12]): Active

SMILES: Cc1cc(O)cc(C)c1C[C@H](N)C(=O)N[C@H](CCCNC(=N)N)C(=O)N[C@H]1Cc2ccccc2CN(CC(=O)NCc2ccccc2)C1=O
- Ki (Mu-type opioid receptor [1]): 0.14 nM
- Ki [2]: 0.62 nM
- Ratio Ki (Rattus norvegicus [3]): 4.4
- Ki (Substance-P receptor): 6190 nM
- IC50 (Mu-type opioid receptor [4]): 4.44 nM
- IC50 [5]: 3.5 nM

SMILES: Cc1cc(O)cc(C)c1C[C@H](N)C(=O)N[C@H](CCCNC(=N)N)C(=O)N[C@H]1Cc2ccccc2CN(CC(=O)N(C)Cc2ccccc2)C1=O
- Ratio Ki (Rattus norvegicus [3]): 24.8
